The GI50 is the concentration giving 50% growth inhibition. What is called HC50 is the concentration that lyses half of the red blood cells. The term MFC denotes the smallest concentration meeting the test's criterion for killing the fungus. Low values mean greater fungicidal potency, high ones weaker fungicidal potency. As a reminder, the MIC is the least concentration at which growth counts as inhibited.

Values after ≈ are worked out from the molar mass of the structure shown.

One data set relates to MCF7. Briefly: Cytotoxicity against human MCF7 cells assessed as cell growth after 2 days by sulforhodamine B assay. Type of data set: functional. Particulars: MCF7, 48 h. A digest of the protocol:
(§1)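 NCI cell lines were run by the Monks method: cells were plated with compounds from DMSO stocks and incubated 2 days at 37 °C in 5% CO2, in duplicate. Cells were fixed with cold TCA, stained with 0.4% SRB, and the bound dye was solubilized in 10 mM tris-base and read at 515 nm. The zero-day control was subtracted, and GI50 was taken from the curves.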
Background: In SRB staining, fixed cells bind dye roughly in proportion to their protein.

A further data set has as its system NCI-H460. Briefly: Cytotoxicity against human H460 cells assessed as cell growth after 2 days by sulforhodamine B assay. Format: functional. Particulars: NCI-H460, 48 h. The essentials: as §1
In another data set the test system is SF-268. In words: Cytotoxicity against human SF268 cells assessed as cell growth after 2 days by sulforhodamine B assay. Format: functional. Particulars: SF-268, 48 h. A digest of the protocol:
as §1

Data set [1] is described as follows: Cytotoxicity against human erythrocytes assessed as hemolysis by spectrometric analysis. Format: cell-based, Erythrocyte. A digest of the protocol:
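Human heparinized red blood cells were washed in PBS at pH 7.0 and suspended at 4% in sterile 5% glucose. Compounds from DMSO stocks were diluted in 5% glucose to final concentrations of 250 to 0.24 µg/ml and incubated with the cells at 37 °C. Released hemoglobin was read at 540 nm. HC50 is the concentration giving 50% lysis relative to the drug-free value.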

Another data set has as its system Candida albicans. Briefly: Antifungal activity against Candida albicans ATCC 10213. Format: functional. The essentials:
(§2)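 CLSI M27-A3 broth microdilution in RPMI-1640 buffered to pH 7.0 with MOPS. Inoculum 1-5 × 10^3 CFU/mL. Compound twofold dilutions from 250 to 0.24 µg/ml, final DMSO <1%. Incubated at 35 °C in a moist, dark chamber and read at 48 h. MIC is the lowest concentration giving total growth inhibition. For MFC, 5 µL from clear wells was plated in duplicate on SDA; MFC is the lowest concentration with no growth.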

In the next data set the test system is Candida tropicalis. Briefly: Antifungal activity against Candida tropicalis C 131 2000. Format: functional. A digest of the protocol: as §2
Another data set relates to Saccharomyces cerevisiae. In words: Antifungal activity against Saccharomyces cerevisiae ATCC 9763. Type of data set: functional. A digest of the protocol: as §2
The test system of another data set is Cryptococcus neoformans. In words: Antifungal activity against Cryptococcus neoformans ATCC 32264. Format: functional. A digest of the protocol:
as §2

The subject of a further data set is Aspergillus fumigatus. Briefly: Antifungal activity against Aspergillus fumigatus ATCC 26934. Type of data set: functional. The essentials: (§3)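 Broth microdilution per CLSI M38-A2 in RPMI-1640 with MOPS at pH 7.0. Inoculum 1-5 × 10^3 CFU/mL, with twofold compound dilutions spanning 250-0.24 µg/ml (final DMSO <1%). Plates incubated at 35 °C, moist and dark, and read when the control fungus had grown. MIC is total growth inhibition. MFC comes from subculturing clear wells in duplicate onto SDA.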

The test system of the next data set is Aspergillus flavus. Briefly: Antifungal activity against Aspergillus flavus ATCC 9170. Format: functional. A digest of the protocol:
as §3

A further data set deals with Aspergillus niger. Briefly: Antifungal activity against Aspergillus niger ATCC 9029. Format: functional. A digest of the protocol: as §3
The subject of another data set is Nannizzia gypsea. Briefly: Antifungal activity against Microsporum gypseum C 115 2000. Type of data set: functional. The essentials: (§4)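 Dermatophytes tested by CLSI M38-A2 microdilution in MOPS-buffered RPMI-1640 at pH 7.0. Inoculum 1-5 × 10^3 CFU/mL; compounds 250 to 0.24 µg/ml in twofold steps, final DMSO <1%. Incubated at 28 °C in a moist, dark chamber and read according to control growth. MIC is the lowest concentration with complete inhibition. MFC is the lowest concentration with no growth after duplicate subculture on SDA.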

The subject of a further data set is Trichophyton rubrum. Briefly: Antifungal activity against Trichophyton rubrum C 113 2000. Format: functional. A digest of the protocol:
as §4

Data set [2] relates to Trichophyton mentagrophytes. In words: Antifungal activity against Trichophyton mentagrophytes ATCC 9972. Type of data set: functional. A digest of the protocol:
as §4

Consider `CCCCN1C(=O)C=CC1=O`, for which the GI50 in the data set on MCF7, in the data set on NCI-H460 and with SF-268 was over 10 µg/mL throughout. In data set [1], the HC50 is over 250 µg/mL. Moreover, the minimal fungicidal concentration (MFC) against Candida albicans came out at 15.6 µg/mL (≈ 102 µM); against Candida tropicalis, 3.9 µg/mL (≈ 25.5 µM); against Saccharomyces cerevisiae, 1.95 µg/mL (≈ 12.7 µM); with Cryptococcus neoformans, 7.81 µg/mL (≈ 51 µM); in the data set with Aspergillus fumigatus, 1.95 µg/mL (≈ 12.7 µM); against Aspergillus flavus it was 7.81 µg/mL (≈ 51 µM). The MFC with Aspergillus niger amounted to 3.9 µg/mL (≈ 25.5 µM); in the data set on Nannizzia gypsea it was 3.9 µg/mL (≈ 25.5 µM); in the data set with Trichophyton rubrum, 1.95 µg/mL (≈ 12.7 µM); in [2], 3.9 µg/mL (≈ 25.5 µM). Moreover, the MIC against Candida albicans was 3.9 µg/mL (≈ 25.5 µM); with Candida tropicalis it was 3.9 µg/mL (≈ 25.5 µM); against Saccharomyces cerevisiae it was 1.95 µg/mL (≈ 12.7 µM); in the data set with Cryptococcus neoformans, 3.9 µg/mL (≈ 25.5 µM); against Aspergillus fumigatus, 1.95 µg/mL (≈ 12.7 µM); in the data set with Aspergillus flavus, 1.95 µg/mL (≈ 12.7 µM). In addition, the MIC in the data set on Aspergillus niger worked out at 3.9 µg/mL (≈ 25.5 µM); against Nannizzia gypsea, 3.9 µg/mL (≈ 25.5 µM); against Trichophyton rubrum, 1.95 µg/mL (≈ 12.7 µM); in [2] it was 1.95 µg/mL (≈ 12.7 µM).

On to `O=C1C=CC(=O)N1c1ccc(F)cc1F`, for which the GI50 with MCF7, with NCI-H460 and in the data set with SF-268 was over 10 µg/mL throughout. Moreover, the HC50 in [1] is over 250 µg/mL. The MFC in the data set with Candida albicans was determined as 31.2 µg/mL (≈ 149 µM); against Candida tropicalis it was 31.2 µg/mL (≈ 149 µM); against Saccharomyces cerevisiae it was 15.6 µg/mL (≈ 74.7 µM); against Cryptococcus neoformans, 7.81 µg/mL (≈ 37.3 µM); against Aspergillus fumigatus, 31.2 µg/mL (≈ 149 µM); against Aspergillus flavus, 62.5 µg/mL (≈ 299 µM). Besides, the MFC in the data set on Aspergillus niger was determined as 31.2 µg/mL (≈ 149 µM); against Nannizzia gypsea it was 7.81 µg/mL (≈ 37.3 µM); against Trichophyton rubrum, 7.81 µg/mL (≈ 37.3 µM); in data set [2], 7.81 µg/mL (≈ 37.3 µM). Besides, the MIC against Candida albicans turned out to be 15.6 µg/mL (≈ 74.7 µM); in the data set on Candida tropicalis it was 15.6 µg/mL (≈ 74.7 µM); against Saccharomyces cerevisiae it was 7.81 µg/mL (≈ 37.3 µM); in the data set with Cryptococcus neoformans, 7.81 µg/mL (≈ 37.3 µM); in the data set with Aspergillus fumigatus, 31.2 µg/mL (≈ 149 µM); with Aspergillus flavus it was 62.5 µg/mL (≈ 299 µM). Moreover, the minimal inhibitory concentration (MIC) came out at 15.6 µg/mL (≈ 74.7 µM) in the data set on Aspergillus niger, 3.9 µg/mL (≈ 18.6 µM) with Nannizzia gypsea, 3.9 µg/mL (≈ 18.6 µM) with Trichophyton rubrum and 3.9 µg/mL (≈ 18.6 µM) in data set [2].

In the case of `CN1C(=O)C=CC1=O`, the 50% growth inhibitory concentration (GI50) in the data set on MCF7, in the data set with NCI-H460 and in the data set on SF-268 was over 10 µg/mL throughout. Moreover, the HC50 in [1] is over 250 µg/mL. For the same compound, the MFC against Candida albicans came out at 125 µg/mL (≈ 1130 µM); against Candida tropicalis, 62.5 µg/mL (≈ 563 µM); against Saccharomyces cerevisiae, 15.6 µg/mL (≈ 141 µM); with Cryptococcus neoformans it was 62.5 µg/mL (≈ 563 µM); against Aspergillus fumigatus, 62.5 µg/mL (≈ 563 µM); in the data set on Aspergillus flavus it was 31.2 µg/mL (≈ 281 µM). Besides, the MFC against Aspergillus niger is 15.6 µg/mL (≈ 141 µM); against Nannizzia gypsea, 7.81 µg/mL (≈ 70.3 µM); with Trichophyton rubrum, 15.6 µg/mL (≈ 141 µM); in [2] it was 15.6 µg/mL (≈ 141 µM). The minimal inhibitory concentration (MIC) against Candida albicans turned out to be 62.5 µg/mL (≈ 563 µM); against Candida tropicalis it was 31.2 µg/mL (≈ 281 µM); in the data set on Saccharomyces cerevisiae, 7.81 µg/mL (≈ 70.3 µM); with Cryptococcus neoformans, 15.6 µg/mL (≈ 141 µM); with Aspergillus fumigatus, 15.6 µg/mL (≈ 141 µM); with Aspergillus flavus, 15.6 µg/mL (≈ 141 µM). The MIC against Aspergillus niger was found to be 7.81 µg/mL (≈ 70.3 µM); against Nannizzia gypsea, 7.81 µg/mL (≈ 70.3 µM); in the data set with Trichophyton rubrum, 3.9 µg/mL (≈ 35.1 µM); in [2] it was 7.81 µg/mL (≈ 70.3 µM).

Turning to `Cc1ccccc1N1C(=O)C=CC1=O`, the GI50 with MCF7, with NCI-H460 and with SF-268 was over 10 µg/mL each time. The HC50 in data set [1] was over 250 µg/mL. The MFC against Candida albicans came to 15.6 µg/mL (≈ 83.5 µM); against Candida tropicalis, 31.2 µg/mL (≈ 167 µM); against Saccharomyces cerevisiae, 7.81 µg/mL (≈ 41.7 µM); against Cryptococcus neoformans it was 7.81 µg/mL (≈ 41.7 µM); in the data set on Aspergillus fumigatus, 125 µg/mL (≈ 668 µM); against Aspergillus flavus, 62.5 µg/mL (≈ 334 µM). In addition, the MFC was 62.5 µg/mL (≈ 334 µM) with Aspergillus niger, 7.81 µg/mL (≈ 41.7 µM) against Nannizzia gypsea, 3.9 µg/mL (≈ 20.8 µM) against Trichophyton rubrum and 3.9 µg/mL (≈ 20.8 µM) in data set [2]. Also, the MIC in the data set on Candida albicans amounted to 15.6 µg/mL (≈ 83.5 µM); in the data set with Candida tropicalis it was 15.6 µg/mL (≈ 83.5 µM); in the data set on Saccharomyces cerevisiae it was 7.81 µg/mL (≈ 41.7 µM); in the data set on Cryptococcus neoformans, 7.81 µg/mL (≈ 41.7 µM); against Aspergillus fumigatus, 62.5 µg/mL (≈ 334 µM); against Aspergillus flavus, 62.5 µg/mL (≈ 334 µM). The MIC in the data set on Aspergillus niger worked out at 15.6 µg/mL (≈ 83.5 µM); in the data set with Nannizzia gypsea, 3.9 µg/mL (≈ 20.8 µM); against Trichophyton rubrum, 1.95 µg/mL (≈ 10.4 µM); in data set [2] it was 1.95 µg/mL (≈ 10.4 µM).

The record behind these values is ChEMBL document CHEMBL1772954, “Antifungal, cytotoxic and SAR studies of a series of N-alkyl, N-aryl and N-alkylphenyl-1,4-pyrrolediones and related compounds” (Bioorg Med Chem, 2011).
